Calls of active or inactive are those of the source. The rule behind the calls is not given here.
Tests used:
[1] = molecular target: D(1A) dopamine receptor (Homo sapiens) (UniProt P21728); assay: Positive allosteric modulation of D1R expressed in human SK-N-MC cells assessed as potentiation of DA-induced cAMP production pretreated with compound for 15 mins followed by dopamine addition measured after 15 mins by HTRF assay relative to control; assay type: functional, cell-based; conditions: dose 0.1-10 µM, time 30.0 min
Sequence of D(1A) dopamine receptor (Homo sapiens) (P21728 whole entry): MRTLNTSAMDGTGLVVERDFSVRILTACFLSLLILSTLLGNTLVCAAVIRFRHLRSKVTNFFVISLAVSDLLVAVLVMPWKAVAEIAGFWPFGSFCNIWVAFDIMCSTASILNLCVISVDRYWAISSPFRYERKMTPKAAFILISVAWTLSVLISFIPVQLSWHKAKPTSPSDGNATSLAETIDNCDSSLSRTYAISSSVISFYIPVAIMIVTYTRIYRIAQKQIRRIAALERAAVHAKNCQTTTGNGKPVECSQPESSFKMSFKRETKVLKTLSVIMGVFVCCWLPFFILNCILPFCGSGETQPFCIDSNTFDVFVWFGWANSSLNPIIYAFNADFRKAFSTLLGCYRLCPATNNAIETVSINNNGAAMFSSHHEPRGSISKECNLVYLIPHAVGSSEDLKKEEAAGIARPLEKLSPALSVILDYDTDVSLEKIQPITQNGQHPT
Summary of the method: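 Human SK-N-MC neuroblastoma cells with endogenous D1R, seeded at 1×10^4 cells/well in Opti-MEM with 500 μM IBMX. Preincubated with 10 μM compound for 15 min at 25 °C, then dopamine concentration–response for 15 min at 25 °C. Lysed and cAMP read by HTRF. Change in dopamine Emax used; >20% potentiation taken as a potential PAM.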

Mus musculus [2] = assay: Cognitive enhancing effect in C57BL/6J mouse assessed as ratio of novel to familiar at 1 mg/kg, ip by novel object recognition test; assay type: functional, organism-based; conditions: time 24-96 hrs
Summary of the method: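 Three-month-old male C57BL/6J mice, 8 per condition. After 5 min habituation to an empty 40 cm open field, given 1 mg/kg ip or vehicle (0.9% NaCl). 20 min later, 10 min acquisition with two identical objects. Later 10 min test sessions at 24 and 96 h. Nose/forepaw exploration scored. Discrimination ratio = (novel − familiar)/total exploration time.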

Mus musculus [3] = assay: Anti-parkinson activity in reserpine induced C57BL/6 mouse model assessed as decrease in locomotion at 30 mg/kg, po measured for 60 mins; assay type: functional, organism-based
Summary of the method: (§1)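 Male C57BL/6 mice (22–25 g), n = 10/group, given reserpine 2.5 mg/kg sc (DMSO/saline). 20 h later dosed with vehicle or 30 mg/kg po (5% NMP + 5% solutol HS-15 + 90% saline), and/or L-DOPA 100 or 400 mg/kg ip plus carbidopa 100 mg/kg ip 30 min before recording. Placed in cage 15 min after the po dose. Total distance travelled over 60 min by video tracking.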

[4] = Toxicity in cocaine-induced hyperactive C57BL/6 mouse model assessed as hyperlocomotion at 1 mg/kg, ip pretreated for 15 mins followed by cocaine addition measured after 15 mins; assay type: organism-based; conditions: in vivo, 0.5 h, time 30 min
Summary of the method: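 Three-month-old male C57BL/6J mice, 8 per group, habituated to injections for 5 days. Given 1 mg/kg ip in sterile saline (20 mL/kg) 15 min before cocaine 20 mg/kg sc. Placed in a 50 cm open field 5 min after cocaine. Horizontal locomotion (total distance, cm) video-tracked in 2 min blocks over 30 min.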

[5] = Ratio of drug concentration in brain to plasma in BALB/c mouse plasma at 5 mg/kg, po administered as single dose measured 0.5 to 4 hrs; assay type: ADME, organism-based; conditions: time 0.5-4 hrs
Summary of the method: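 Male BALB/c mice given a single oral dose of 5 mg/kg. Plasma, brain and CSF levels measured over time. Brain-to-plasma concentration ratios calculated between 0.5 and 4 h.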

Mus musculus [6] = assay: Anti-parkinson activity in reserpine induced C57BL/6 mouse model assessed as decrease in locomotion at 100 to 400 mg/kg, ip measured for 60 mins; assay type: functional, organism-based; conditions: dose 100-400 mg/kg; summary of the method: as §1
[7] = filed as positive allosteric modulator

Structure (SMILES)	Emax [1]	other results
O=Cc1ccc(-c2ccc(OCF)cc2)cc1	29%	–
CNS(=O)(=O)c1ccc(-c2ccccc2OCF)cc1	38%	–
O=Cc1ccc(-c2ccccc2SC(F)F)cc1	–	Emax [1, 7]: 44%
CC[S+]([O-])c1ccc(-c2ccccc2OCF)cc1 (centres undefined)	16%	–
O=Cc1cccc(-c2ccccc2OCF)c1	23%	–
NC(=O)c1ccc(-c2ccccc2OCF)cc1	16%	–
NS(=O)(=O)c1ccc(-c2ccccc2OCF)cc1	31%	–
CS(=N)(=O)c1ccc(-c2ccccc2OCF)cc1 (racemic)	–	Activity (Mus musculus [2]): Active; Activity (Mus musculus [3]): Active; Activity [4]: Non-Toxic; Emax [1, 7]: 55%; Kp [5]: 0.55; Activity (Mus musculus [6]): Active
O=Cc1ccc(-c2ccc(OC(F)F)cc2)cc1	35%	–
O=Cc1ccc(-c2cccc(OCF)c2)cc1	25%	–
CS(=N)(=O)c1ccc(-c2ncccc2OCF)cc1 (centres undefined)	1%	–
O=Cc1ccc(-c2ccccc2SCF)cc1	14%	–
CC(=O)c1ccc(-c2ccccc2OCF)cc1	11%	–
CS(=N)(=O)c1ccc(-c2ccccc2OCF)cc1Cl (centres undefined)	12%	–
CS(=N)(=O)c1ccc(-c2ccccc2OCF)c(Cl)c1 (centres undefined)	20%	–
N[C@@H](Cc1ccc(O)c(O)c1)C(=O)O	–	Activity (Mus musculus [6]): Active
COC(=O)c1ccc(-c2ccccc2OCF)cc1	28%	–
CCS(=N)(=O)c1ccc(-c2ccccc2OCF)cc1 (centres undefined)	–	Emax [1, 7]: 54%
O=Cc1ccc(-c2ccccc2OC(F)F)cc1	–	Emax [1, 7]: 45%
O=Cc1cccc(-c2ccccc2OC(F)F)c1	12%	–
O=C(O)c1ccc(-c2ccccc2OCF)cc1	7%	–
CN=S(C)(=O)c1ccc(-c2ccccc2OCF)cc1 (centres undefined)	30%	–
C[S+]([O-])c1ccc(-c2ccccc2OCF)cc1 (racemic)	–	Emax [1, 7]: 60%
O=Cc1ccc(-c2cccc(OC(F)F)c2)cc1	37%	–
